ChEMBL document CHEMBL5724801, “EUbOPEN Chemogenomics Library - Multiplex” (2024)
Values joined by “and” are separate entries in the source; they are usually repeats but may differ in a detail not shown here. Equal values may be shown once.

Columns and labels:
Type in all cases: toxicity, cell-based
U2OS = assay: Multiplex assay against U2OS; conditions: human
Outline: (§1)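 Live cells were stained at seeding with Hoechst33342, BioTracker Green Microtubule Cytoskeleton Dye, MitoTracker Red and Annexin V Alexa Fluor 680. Following compound addition, they were imaged on a CQ1 microscope at 37°C and 5% CO2 and gated by CellPathfinder machine learning into Hoechst high-intensity objects or normal cells, with normal cells split into healthy, pyknosed or fragmented nuclei and pyknosed cells into mitotic or apoptotic. Tubulin, mitochondrial-mass and membrane-permeability phenotypes are per cents of healthy-nucleus cells.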

HEK-293T = assay: Multiplex assay against HEK293T; conditions: human; outline: as §1
Fibroblast = assay: Multiplex assay against human fibroblast; outline: as §1
[1] = 12 h, 1 µM, compound concentration 1 uM
[2] = 12 h, 10 µM, compound concentration 10 uM
[3] = 24 h, 1 µM, compound concentration 1 uM
[4] = 24 h, 10 µM, compound concentration 10 uM
[5] = 48 h, 1 µM, compound concentration 1 uM
[6] = 48 h, 10 µM, compound concentration 10 uM

## N#Cc1cc(F)cc(-c2nc(-c3ccc(F)cn3)no2)c1
U2OS; [1]
  Population Apoptotic (%): 55% and 100%
  Population Fragmented Nuclei (%): 24% and 17%
  Population Healthy Nuclei (%): 65% and 79%
  Population Hoechst High Intensity Objects (%): 1% and 0%
  Population Membrane Permeable-Phenotype (%): 5% and 6%
  Population Mitochondria Different-Phenotype (%): 0% and 5%
  Population Normal (%): 98% and 99%
  Population Pyknosed Nuclei (%): 10% and 4%
  Population Tubulin-Different-Phenotype (%): 3% and 2%
  Total Cell Count: 178 and 101
U2OS; [2]
  Population Apoptotic (%): 76% and 88%
  Population Fragmented Nuclei (%): 33% and 12%
  Population Healthy Nuclei (%): 59% and 81%
  Population Hoechst High Intensity Objects (%): 1%
  Population Membrane Permeable-Phenotype (%): 8% and 7%
  Population Mitochondria Different-Phenotype (%): 2% and 4%
  Population Mitotic Cells (%): 23% and 11%
  Population Normal (%): 98%
  Population Pyknosed Nuclei (%): 6%
  Population Tubulin-Different-Phenotype (%): 2% and 1%
  Total Cell Count: 196 and 151
U2OS; [3]
  Population Apoptotic (%): 90%
  Population Fragmented Nuclei (%): 22% and 8%
  Population Healthy Nuclei (%): 66% and 84%
  Population Hoechst High Intensity Objects (%): 4% and 0%
  Population Membrane Permeable-Phenotype (%): 8% and 2%
  Population Mitochondria Different-Phenotype (%): 0% and 3%
  Population Mitotic Cells (%): 9% and 10%
  Population Normal (%): 95% and 99%
  Population Pyknosed Nuclei (%): 11% and 8%
  Population Tubulin-Different-Phenotype (%): 4% and 2%
  Total Cell Count: 197 and 126
U2OS; [4]
  Population Apoptotic (%): 93% and 88%
  Population Healthy Nuclei (%): 60% and 85%
  Population Hoechst High Intensity Objects (%): 1% and 0%
  Population Membrane Permeable-Phenotype (%): 7% and 5%
  Population Mitochondria Different-Phenotype (%): 0% and 1%
  Population Mitotic Cells (%): 6% and 11%
  Population Normal (%): 98% and 99%
  Population Pyknosed Nuclei (%): 7% and 4%
  Population Tubulin-Different-Phenotype (%): 2% and 1%
  Total Cell Count: 230 and 216
U2OS; [5]
  Population Apoptotic (%): 96% and 100%
  Population Fragmented Nuclei (%): 18% and 15%
  Population Healthy Nuclei (%): 71% and 79%
  Population Hoechst High Intensity Objects (%): 1%
  Population Membrane Permeable-Phenotype (%): 4%
  Population Mitochondria Different-Phenotype (%): 0% and 3%
  Population Mitotic Cells (%): 3% and 0%
  Population Normal (%): 98%
  Population Pyknosed Nuclei (%): 9% and 5%
  Population Tubulin-Different-Phenotype (%): 2% and 1%
  Total Cell Count: 290 and 199
U2OS; [6]
  Population Apoptotic (%): 85% and 94%
  Population Fragmented Nuclei (%): 30% and 10%
  Population Healthy Nuclei (%): 62% and 84%
  Population Hoechst High Intensity Objects (%): 1%
  Population Membrane Permeable-Phenotype (%): 6% and 4%
  Population Mitochondria Different-Phenotype (%): 2%
  Population Mitotic Cells (%): 14% and 5%
  Population Normal (%): 98%
  Population Pyknosed Nuclei (%): 7% and 5%
  Population Tubulin-Different-Phenotype (%): 3% and 2%
  Total Cell Count: 282 and 344
HEK-293T; [1]
  Population Apoptotic (%): 38% and 64%
  Population Fragmented Nuclei (%): 10% and 6%
  Population Healthy Nuclei (%): 76% and 77%
  Population Hoechst High Intensity Objects (%): 5% and 8%
  Population Membrane Permeable-Phenotype (%): 0%
  Population Mitochondria Different-Phenotype (%): 41% and 55%
  Population Mitotic Cells (%): 61% and 36%
  Population Normal (%): 95% and 91%
  Population Pyknosed Nuclei (%): 12% and 15%
  Population Tubulin-Different-Phenotype (%): 25% and 22%
  Total Cell Count: 280 and 342
HEK-293T; [2]
  Population Apoptotic (%): 45%
  Population Fragmented Nuclei (%): 10% and 8%
  Population Healthy Nuclei (%): 73% and 77%
  Population Hoechst High Intensity Objects (%): 4% and 10%
  Population Membrane Permeable-Phenotype (%): 0%
  Population Mitochondria Different-Phenotype (%): 51% and 61%
  Population Mitotic Cells (%): 55% and 54%
  Population Normal (%): 95% and 89%
  Population Pyknosed Nuclei (%): 16% and 13%
  Population Tubulin-Different-Phenotype (%): 29% and 22%
  Total Cell Count: 383 and 269
HEK-293T; [3]
  Population Apoptotic (%): 43% and 48%
  Population Fragmented Nuclei (%): 9% and 7%
  Population Healthy Nuclei (%): 77% and 82%
  Population Hoechst High Intensity Objects (%): 6% and 7%
  Population Membrane Permeable-Phenotype (%): 0%
  Population Mitochondria Different-Phenotype (%): 19% and 36%
  Population Mitotic Cells (%): 56% and 51%
  Population Normal (%): 93% and 92%
  Population Pyknosed Nuclei (%): 12% and 9%
  Population Tubulin-Different-Phenotype (%): 12% and 15%
  Total Cell Count: 353 and 463
HEK-293T; [4]
  Population Apoptotic (%): 41% and 39%
  Population Fragmented Nuclei (%): 10%
  Population Healthy Nuclei (%): 74% and 79%
  Population Hoechst High Intensity Objects (%): 4% and 8%
  Population Membrane Permeable-Phenotype (%): 0%
  Population Mitochondria Different-Phenotype (%): 34% and 40%
  Population Mitotic Cells (%): 58% and 60%
  Population Normal (%): 95% and 91%
  Population Pyknosed Nuclei (%): 14% and 9%
  Population Tubulin-Different-Phenotype (%): 18% and 12%
  Total Cell Count: 479 and 363
HEK-293T; [5]
  Population Apoptotic (%): 35% and 27%
  Population Fragmented Nuclei (%): 15% and 11%
  Population Healthy Nuclei (%): 77% and 81%
  Population Hoechst High Intensity Objects (%): 1% and 0%
  Population Membrane Permeable-Phenotype (%): 1%
  Population Mitochondria Different-Phenotype (%): 16% and 18%
  Population Mitotic Cells (%): 64% and 72%
  Population Normal (%): 98% and 99%
  Population Pyknosed Nuclei (%): 6%
  Population Tubulin-Different-Phenotype (%): 11% and 10%
  Total Cell Count: 585 and 715
HEK-293T; [6]
  Population Apoptotic (%): 39% and 48%
  Population Fragmented Nuclei (%): 16%
  Population Healthy Nuclei (%): 75% and 77%
  Population Hoechst High Intensity Objects (%): 1% and 4%
  Population Membrane Permeable-Phenotype (%): 1%
  Population Mitochondria Different-Phenotype (%): 18% and 22%
  Population Mitotic Cells (%): 60% and 51%
  Population Normal (%): 98% and 95%
  Population Pyknosed Nuclei (%): 8% and 5%
  Population Tubulin-Different-Phenotype (%): 9% and 11%
  Total Cell Count: 643 and 501
Fibroblast; [1]
  Population Apoptotic (%): 28% and 38%
  Population Fragmented Nuclei (%): 21% and 32%
  Population Healthy Nuclei (%): 63% and 37%
  Population Hoechst High Intensity Objects (%): 0% and 6%
  Population Mitochondria Different-Phenotype (%): 5% and 6%
  Population Mitotic Cells (%): 71% and 61%
  Population Normal (%): 100% and 93%
  Population Pyknosed Nuclei (%): 15% and 29%
  Population Tubulin-Different-Phenotype (%): 22% and 48%
  Total Cell Count: 136 and 93
Fibroblast; [2]
  Population Apoptotic (%): 48% and 28%
  Population Fragmented Nuclei (%): 15% and 42%
  Population Healthy Nuclei (%): 67% and 32%
  Population Hoechst High Intensity Objects (%): 1% and 8%
  Population Membrane Permeable-Phenotype (%): 2% and 9%
  Population Mitochondria Different-Phenotype (%): 5% and 12%
  Population Mitotic Cells (%): 51% and 72%
  Population Normal (%): 98% and 91%
  Population Pyknosed Nuclei (%): 17% and 24%
  Population Tubulin-Different-Phenotype (%): 23% and 36%
  Total Cell Count: 179 and 110
Fibroblast; [3]
  Population Apoptotic (%): 40% and 27%
  Population Fragmented Nuclei (%): 19% and 39%
  Population Healthy Nuclei (%): 68% and 38%
  Population Hoechst High Intensity Objects (%): 2% and 7%
  Population Mitochondria Different-Phenotype (%): 3%
  Population Mitotic Cells (%): 60% and 72%
  Population Normal (%): 97% and 92%
  Population Pyknosed Nuclei (%): 11% and 22%
  Total Cell Count: 131 and 88
Fibroblast; [4]
  Population Apoptotic (%): 70% and 35%
  Population Healthy Nuclei (%): 70% and 33%
  Population Hoechst High Intensity Objects (%): 4% and 11%
  Population Membrane Permeable-Phenotype (%): 0% and 5%
  Population Mitochondria Different-Phenotype (%): 6% and 11%
  Population Mitotic Cells (%): 29% and 65%
  Population Normal (%): 95% and 88%
  Population Pyknosed Nuclei (%): 16% and 18%
  Population Tubulin-Different-Phenotype (%): 22% and 41%
  Total Cell Count: 170 and 120
Fibroblast; [5]
  Population Apoptotic (%): 61% and 50%
  Population Fragmented Nuclei (%): 21% and 45%
  Population Healthy Nuclei (%): 68% and 32%
  Population Hoechst High Intensity Objects (%): 1% and 5%
  Population Membrane Permeable-Phenotype (%): 0% and 3%
  Population Mitochondria Different-Phenotype (%): 3% and 7%
  Population Mitotic Cells (%): 38% and 50%
  Population Normal (%): 98% and 94%
  Population Pyknosed Nuclei (%): 9% and 22%
  Population Tubulin-Different-Phenotype (%): 23% and 57%
  Total Cell Count: 137 and 85
Fibroblast; [6]
  Population Apoptotic (%): 84% and 50%
  Population Fragmented Nuclei (%): 20% and 44%
  Population Healthy Nuclei (%): 63% and 38%
  Population Hoechst High Intensity Objects (%): 7% and 5%
  Population Membrane Permeable-Phenotype (%): 0% and 15%
  Population Mitochondria Different-Phenotype (%): 11% and 5%
  Population Normal (%): 92% and 94%
  Population Pyknosed Nuclei (%): 16% and 17%
  Population Tubulin-Different-Phenotype (%): 28% and 50%
  Total Cell Count: 162 and 110
